Measurements reported in ChEMBL document CHEMBL4312019, “Design, synthesis, and evaluation of compounds capable of reducing Pseudomonas aeruginosa virulence” (Eur J Med Chem, 2020).
Active and inactive are the calls of the source. The rule behind the calls is not given here.

Assays:
[1] = system: Pseudomonas aeruginosa; assay: Inhibition of biofilm formation in Pseudomonas aeruginosa PAO1 at 10 uM incubated for 10 hrs by crystal violet staining based microtiter plate method relative to control; type: functional; details: PAO1, 10 h
In short: (§1)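 PAO1 or PA14 grown at 37 °C with 10 µM compound or vehicle. Expressed as percent biofilm biomass versus vehicle-treated control; mean ± SEM.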

[2] = system: Pseudomonas aeruginosa; assay: Inhibition of biofilm formation in Pseudomonas aeruginosa PA14 at 10 uM incubated for 10 hrs by crystal violet staining based microtiter plate method relative to control; type: functional; details: PA14, 10 h; in short: as §1
[3] = target: T1, Transcriptional regulator MvfR (Pseudomonas aeruginosa PA14) (UniProt A0A072ZLE6); assay: Inhibition of Pseudomonas aeruginosa PqsR at 5 uM relative to control
T1 sequence (whole entry): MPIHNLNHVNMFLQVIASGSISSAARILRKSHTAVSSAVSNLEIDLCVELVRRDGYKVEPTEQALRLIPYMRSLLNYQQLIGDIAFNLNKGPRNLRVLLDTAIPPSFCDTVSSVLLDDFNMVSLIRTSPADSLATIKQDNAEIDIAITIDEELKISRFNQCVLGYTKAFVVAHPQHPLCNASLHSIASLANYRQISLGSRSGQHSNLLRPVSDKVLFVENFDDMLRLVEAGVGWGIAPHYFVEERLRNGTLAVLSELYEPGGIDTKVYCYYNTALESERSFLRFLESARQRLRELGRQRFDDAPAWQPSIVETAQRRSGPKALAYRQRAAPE

[4] = Inhibition of quorum sensing system in Pseudomonas aeruginosa assessed as reduction of rhamnolipids level at 10 uM measured after 24 hrs by methylene-blue based assay relative to control
In short: (§2)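 P. aeruginosa grown 24 h with or without 10 µM compound. Rhamnolipids quantified by methylene-blue assay against a six-point standard curve of commercial rhamnolipids.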

[5] = target: Voltage-gated inwardly rectifying potassium channel KCNH2 (Homo sapiens, UniProt Q12809); assay: Inhibition of human ERG
[6] = Inhibition of quorum sensing system in Pseudomonas aeruginosa assessed as reduction of rhamnolipids level at 10 uM measured after 24 hrs by methylene-blue based assay; in short: as §2
[7] = system: Pseudomonas aeruginosa; assay: Inhibition of pyocyanin production in Pseudomonas aeruginosa at 100 uM relative to control; type: functional
[8] = target: T1, Transcriptional regulator MvfR (Pseudomonas aeruginosa PA14); assay: Inhibition of Pseudomonas aeruginosa PAO1 PqsR assessed as increase in pyocyanin production level at 10 uM measured after 10 mins by spectrometry based analysis relative to control
In short: (§3)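 PAO1 cultured with or without 10 µM compound. Pyocyanin quantified by a spectrometry-based method and expressed as percent of vehicle-treated control. Mean ± SEM of at least 32 replicates.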

[9] = target: Transcriptional activator protein LasR (Pseudomonas aeruginosa (strain ATCC 15692 / PAO1 / 1C / PRS 101 / LMG12228)) (UniProt P25084); assay: Inhibition of Pseudomonas aeruginosa PAO1 LasR transfected with lasB-GFP at 10 uM measured after 12 hrs by fluorescence based microtiter plate reader method
In short: (§4)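 GFP reporter strains (PqsR: PA14 pAW1::GFP; LasR: PAO1 lasB::GFP) grown 12 h in LB broth with 5% BSA, with or without 10 µM compound.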

[10] = target: T1, Transcriptional regulator MvfR (Pseudomonas aeruginosa PA14); assay: Inhibition of Pseudomonas aeruginosa PA14 PqsR transfected with pAW1-GFP at 10 uM measured after 12 hrs by fluorescence based microtiter plate reader method; in short: as §4
[11] = system: Pseudomonas aeruginosa; assay: Inhibition of pyoverdin production in Pseudomonas aeruginosa at 10 uM relative to control; type: functional
[12] = system: Pseudomonas aeruginosa; assay: Inhibition of biofilm formation in Pseudomonas aeruginosa PAO1 at 10 uM incubated for 10 hrs by crystal violet staining based microtiter plate method; type: functional, organism-based; in short: as §1
[13] = system: Pseudomonas aeruginosa; assay: Inhibition of biofilm formation in Pseudomonas aeruginosa PA14 at 10 uM incubated for 10 hrs by crystal violet staining based microtiter plate method; type: functional, organism-based; in short: as §1
[14] = target: T1, Transcriptional regulator MvfR (Pseudomonas aeruginosa PA14); assay: Inhibition of Pseudomonas aeruginosa PAO1 PqsR assessed as reduction in pyocyanin production level at 10 uM measured after 10 mins by spectrometry based analysis; in short: as §3
[15] = system: Pseudomonas aeruginosa; assay: Inhibition of pyocyanin production in Pseudomonas aeruginosa at 50 uM relative to control; type: functional
[16] = system: Pseudomonas aeruginosa; assay: Inhibition of biofilm formation in Pseudomonas aeruginosa at 50 uM relative to control; type: functional
[17] = system: Pseudomonas aeruginosa; assay: Inhibition of pyocyanin production in Pseudomonas aeruginosa at 1 uM relative to control; type: functional

Sequence of Voltage-gated inwardly rectifying potassium channel KCNH2 (Q12809 whole entry): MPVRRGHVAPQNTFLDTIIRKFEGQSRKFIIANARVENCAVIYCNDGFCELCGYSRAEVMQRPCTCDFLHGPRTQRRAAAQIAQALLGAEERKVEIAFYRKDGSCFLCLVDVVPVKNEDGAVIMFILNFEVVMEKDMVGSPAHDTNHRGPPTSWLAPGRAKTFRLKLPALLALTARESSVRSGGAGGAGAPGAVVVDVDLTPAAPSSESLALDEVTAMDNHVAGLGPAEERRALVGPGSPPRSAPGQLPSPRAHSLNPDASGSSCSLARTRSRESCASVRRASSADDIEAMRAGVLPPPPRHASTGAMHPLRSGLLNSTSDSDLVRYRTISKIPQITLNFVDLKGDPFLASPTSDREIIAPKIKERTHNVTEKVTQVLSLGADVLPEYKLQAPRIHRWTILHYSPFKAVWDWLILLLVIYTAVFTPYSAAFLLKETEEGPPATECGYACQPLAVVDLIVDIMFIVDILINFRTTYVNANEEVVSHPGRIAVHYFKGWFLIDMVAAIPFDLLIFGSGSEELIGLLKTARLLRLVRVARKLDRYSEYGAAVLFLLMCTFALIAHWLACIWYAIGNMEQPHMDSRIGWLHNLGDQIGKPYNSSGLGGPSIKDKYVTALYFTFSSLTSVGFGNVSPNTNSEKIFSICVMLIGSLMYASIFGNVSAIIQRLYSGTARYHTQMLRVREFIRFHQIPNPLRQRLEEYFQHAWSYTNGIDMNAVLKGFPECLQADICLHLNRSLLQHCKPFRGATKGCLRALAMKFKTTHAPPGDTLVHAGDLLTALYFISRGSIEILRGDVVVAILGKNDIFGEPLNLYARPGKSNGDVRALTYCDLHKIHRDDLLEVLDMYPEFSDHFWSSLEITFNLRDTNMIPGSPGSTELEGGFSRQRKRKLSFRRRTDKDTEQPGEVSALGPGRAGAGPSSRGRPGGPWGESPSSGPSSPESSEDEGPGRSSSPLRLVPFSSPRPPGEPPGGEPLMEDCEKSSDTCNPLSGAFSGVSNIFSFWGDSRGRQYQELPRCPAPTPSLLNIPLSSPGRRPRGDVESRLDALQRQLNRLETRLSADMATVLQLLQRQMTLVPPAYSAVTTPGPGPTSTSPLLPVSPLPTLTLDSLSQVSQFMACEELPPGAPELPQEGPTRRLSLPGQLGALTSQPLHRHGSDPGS
Sequence of Transcriptional activator protein LasR (Pseudomonas aeruginosa (strain ATCC 15692 / PAO1 / 1C / PRS 101 / LMG12228)) (P25084 whole entry): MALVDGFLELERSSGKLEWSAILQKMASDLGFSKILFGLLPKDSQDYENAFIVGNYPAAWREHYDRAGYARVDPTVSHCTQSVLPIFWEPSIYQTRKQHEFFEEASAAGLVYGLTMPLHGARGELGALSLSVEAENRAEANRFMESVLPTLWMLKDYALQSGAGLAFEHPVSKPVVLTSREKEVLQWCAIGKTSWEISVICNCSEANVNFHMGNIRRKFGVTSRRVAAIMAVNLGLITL

Structure (SMILES) | inhibition at 10 µM [1] | inhibition at 10 µM [2] | IC50 [5] | further results
CCCCCCCc1[nH]c2ccc([N+](=O)[O-])cc2c(=O)c1CO | 40 to 60% | 40 to 60% |  | inhibition [3]: 100%
O=C(CCCS(=O)(=O)c1ccccc1)NC1CCOC1=O (stereo not drawn) | 40 to 60% | 40 to 60% | 109 µM | inhibition [4]: 30 to 50%
Cc1ccc(NC(=O)c2ccc3c(c2)CC(c2ccc(Cl)cc2)OC3=O)cc1C (stereo not drawn) | 40 to 60% | 40 to 60% | 6.77 µM | 
O=C(c1cn(CCCNCc2ccc(Oc3ccc(Cl)cc3)cc2)nn1)N1CCOCC1 | 40 to 60% | 40 to 60% | 0.678 µM | inhibition [6]: inactive
CCCCCCCCCNC(=O)CC(=O)c1ccccc1 |  |  |  | inhibition at 100 µM [7]: 90%
O=C(CCCS(=O)(=O)c1ccccc1)Nc1cc[nH]c(=O)n1 | 40 to 60% | 40 to 60% | 67.8 µM | inhibition [8]: 20 to 90%
O=C(CCNC(=O)c1cccc([N+](=O)[O-])c1)Nc1nc(=O)[nH]cc1F | 40 to 60% | 40 to 60% | 356 µM | inhibition [8]: 20 to 90%; inhibition [9]: inactive; inhibition [10]: Active
O=C(CCCC(=O)c1cccc([N+](=O)[O-])c1)NC1CCCC1 | 40 to 60% | 40 to 60% | 20.4 µM | inhibition [4]: 30 to 50%
O=C1C=C(Br)/C(=C/Br)O1 |  |  |  | inhibition at 10 µM [11]: > 90%
CCCCOc1cc(Cl)c(/N=N/c2c(O)ccc3ccccc23)c(OCCCC)c1 |  |  | 0.4 µM | inhibition [12]: inactive; inhibition [13]: inactive; inhibition [14]: inactive
CCCCOc1ccc(Cl)c(OCCCC)c1/N=N/c1c(O)ccc2ccccc12 |  |  | 0.38 µM | inhibition [12]: inactive; inhibition [13]: inactive; inhibition [14]: inactive
Cc1ccc(N(C)C(=O)c2ccc3c(c2)CC(c2ccc(Cl)cc2)OC3=O)cc1C (stereo not drawn) | 40 to 60% | 40 to 60% | 2.92 µM | 
O=C(Cc1ccc(Br)cc1)N[C@H]1CCOC1=O |  |  |  | inhibition at 50 µM [15]: 10 to 30%; inhibition at 50 µM [16]: 40%
O=C(CCNC(=O)c1cccc([N+](=O)[O-])c1)NC1CCOC1=O (stereo not drawn) | 40 to 60% | 40 to 60% | 904 µM | inhibition [4]: 30 to 50%
CCCCOc1cc(Cl)cc(OCCCC)c1/N=N/c1c(O)ccc2ccccc12 |  |  |  | inhibition [12]: inactive; inhibition [13]: inactive; inhibition [14]: inactive
O=C(CCCS(=O)(=O)c1ccccc1)Nc1nc(=O)[nH]cc1F | 40 to 60% | 40 to 60% | 40.5 µM | inhibition [8]: 20 to 90%; inhibition [9]: inactive; inhibition [10]: inactive
O=C(CSc1nc2cc([N+](=O)[O-])ccc2[nH]1)Nc1ccc(Oc2ccccc2)cc1 |  |  | 8.24 µM | inhibition at 1 µM [17]: 95%
